Test results reported in ChEMBL document CHEMBL4265871, “Novel alkylated azoles as potent antifungals” (Eur J Med Chem, 2017).
In brackets after ≈: the same amount, converted by molar mass.

What was measured:
[1] = Hemolytic activity in mouse erythrocytes assessed as hemolysis level at 7.8 ug/ml incubated for 1 hr at 37 degC; assay type: ADME, cell-based, Erythrocyte; conditions: read-out: Activity
Procedure, shortened: (§1)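 Mouse erythrocytes incubated 1 h at 37 °C with test agents over 1.95 to 125 µg/mL. Percent lysis is read for each concentration.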

[2] = Hemolytic activity in mouse erythrocytes assessed as hemolysis level at 31.3 ug/ml incubated for 1 hr at 37 degC; assay type: ADME, cell-based, Erythrocyte; conditions: read-out: Activity; procedure, shortened: as §1
Candida albicans [3] = experiment: Effect on sterol composition in Candida albicans ATCC 10231 assessed as lanosterol level at 0.125 ug/mL incubated for 10 mins by GC-MS analysis (reference value: 4.17%)
Candida albicans [4] = experiment: Effect on sterol composition in Candida albicans ATCC 10231 assessed as ergosterol level at 0.125 ug/mL incubated for 10 mins by GC-MS analysis (reference value: 91.15%)
[5] = Toxicity in human A549 cells assessed as reduction in cell viability incubated for 24 hrs by resazurin dye based assay
Procedure, shortened: (§2)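 Toxicity tested in the nucleated lines A549 and BEAS-2B to give EC50 values. Selectivity index is EC50 against the mammalian line divided by the MIC against a given fungal strain.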

[6] = Toxicity in human BEAS2B cells assessed as reduction in cell viability incubated for 24 hrs by resazurin dye based assay; conditions: BEAS-2B cells; procedure, shortened: as §2
Candida albicans [7] = experiment: Antifungal activity against ITC and FLC-susceptible Candida albicans ATCC MYA-2876 incubated for 48 hrs by modified CLSI M27-A3 protocol based method; assay type: functional; conditions: ATCC MYA-2876, 48 h
Procedure, shortened: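 Because these Candida strains show trailing growth, MIC-2 was read, meaning 50% growth inhibition. Caspofungin and voriconazole were tested here; other controls came from earlier work.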

[8] = Hemolytic activity in mouse erythrocytes assessed as hemolysis level at 15.6 ug/ml incubated for 1 hr at 37 degC; assay type: ADME, cell-based, Erythrocyte; conditions: read-out: Activity; procedure, shortened: as §1
Candida albicans [9] = experiment: Antifungal activity against ITC and FLC-resistant Candida albicans ATCC MYA-90819 incubated for 48 hrs by modified CLSI M27-A3 protocol based method; assay type: functional; conditions: ATCC MYA-90819, 48 h
Candida albicans [10] = experiment: Effect on sterol composition in Candida albicans ATCC 64124 assessed as lanosterol level at 1.95 ug/mL incubated for 10 mins by LC-MS analysis (reference value: 29.38%)
Nakaseomyces glabratus = experiment: Antifungal activity against Candida glabrata ATCC 2001 incubated for 48 hrs by modified CLSI M27-A3 protocol based method; assay type: functional; conditions: ATCC 2001, 48 h
Candida albicans [11] = experiment: Effect on sterol composition in Candida albicans ATCC 64124 assessed as ergosterol level at 1.95 ug/mL incubated for 10 mins by LC-MS analysis (reference value: 54.72%)
Candida albicans [12] = experiment: Effect on sterol composition in Candida albicans ATCC 64124 assessed as unknown sterol level at 1.95 ug/mL incubated for 10 mins by LC-MS analysis (reference value: 2.67 to 6.98%)
[13] = Hemolytic activity in mouse erythrocytes assessed as hemolysis level at 1.95 ug/ml incubated for 1 hr at 37 degC; assay type: ADME, cell-based, Erythrocyte; conditions: read-out: Activity; procedure, shortened: as §1
Candida albicans [14] = experiment: Effect on sterol composition in Candida albicans ATCC 64124 assessed as eburicol level at 1.95 ug/mL incubated for 10 mins by LC-MS analysis (reference value: 6.28%)
Pichia kudriavzevii = experiment: Antifungal activity against Candida krusei ATCC 6258 incubated for 48 hrs by modified CLSI M27-A3 protocol based method; assay type: functional; conditions: ATCC 6258, 48 h
Procedure, shortened: (§3)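 For C. albicans ATCC 10231, C. krusei ATCC 6258 and C. parapsilosis ATCC 22019, MIC-0 was read, meaning complete growth inhibition. For azole controls, MIC-2 (50% growth inhibition) was reported instead. Caspofungin and voriconazole were tested here; other controls came from earlier work.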

[15] = Hemolytic activity in mouse erythrocytes assessed as hemolysis level at 3.9 ug/ml incubated for 1 hr at 37 degC; assay type: ADME, cell-based, Erythrocyte; conditions: read-out: Activity; procedure, shortened: as §1
Candida albicans [16] = experiment: Effect on sterol composition in Candida albicans ATCC 10231 assessed as unknown sterol level at 0.125 ug/mL incubated for 10 mins by GC-MS analysis (reference value: 1.88 to 2.78%)
Candida albicans [17] = experiment: Antifungal activity against ITC and FLC-susceptible Candida albicans ATCC MYA-2310 incubated for 48 hrs by modified CLSI M27-A3 protocol based method; assay type: functional; conditions: ATCC MYA-2310, 48 h
Candida albicans [18] = experiment: Antifungal activity against Candida albicans ATCC 64124 incubated for 48 hrs by modified CLSI M27-A3 protocol based method; assay type: functional; conditions: ATCC 64124, 48 h
Candida parapsilosis = experiment: Antifungal activity against Candida parapsilosis ATCC 22019 incubated for 48 hrs by modified CLSI M27-A3 protocol based method; assay type: functional; conditions: Lodderomyces parapsilosis, ATCC 22019, 48 h; procedure, shortened: as §3
[19] = Hemolytic activity in mouse erythrocytes assessed as hemolysis level at 125 ug/ml incubated for 1 hr at 37 degC; assay type: ADME, cell-based, Erythrocyte; conditions: read-out: Activity; procedure, shortened: as §1
in vitro = conditions: mouse, mouse erythrocytes

OC(Cn1cncn1)(Cn1cncn1)c1ccc(F)cc1F [FLUCONAZOLE]
hemolysis at 1 h, 7.8 ug/ml [1]: 0% | hemolysis at 1 h, 31.3 ug/ml [2]: 7.5% | Activity (Candida albicans [3]): 3.81% | Activity (Candida albicans [4]): 93.79% | EC50 at 24 h [5]: > 62.5 µg/mL | EC50 at 24 h [6]: > 62.5 µg/mL | MIC50 (Candida albicans [7]): 50.9 µM (≈ 15.6 µg/mL) | hemolysis at 1 h, 15.6 ug/ml [8]: 0% | MIC50 (Candida albicans [9]): > 408 µM | Activity (Candida albicans [10]): 30.59% | MIC50 (Nakaseomyces glabratus): > 102 µM | Activity (Candida albicans [11]): 48.03% | Activity (Candida albicans [12]): 0.02 - 9.75% | hemolysis at 1 h, 1.95 ug/ml [13]: 0% | Activity (Candida albicans [14]): 11.61% | MIC50 (Pichia kudriavzevii): > 102 µM | hemolysis at 1 h, 3.9 ug/ml [15]: 0% | Activity (Candida albicans [16]): 1.12 - 1.25% | MIC50 (Candida albicans [17]): > 408 µM | MIC50 (Candida albicans [18]): > 408 µM | MIC50 (Candida parapsilosis): 6.4 µM (≈ 1.96 µg/mL) | hemolysis at 1 h, 125 ug/ml [19]: 13.4% | hemolysis at 1 h, 62.5 ug/ml (in vitro): 2.7%
